Experimental data reported in ChEMBL document CHEMBL4342523, “Discovery and Development of S6821 and S7958 as Potent TAS2R8 Antagonists” (J Med Chem, 2020).
Values after ≈ are worked out from the molar mass of the structure shown. Values belong to the compound of their own block, whether it stands above or below them. Active and inactive are the calls of the source. The calls are words filed in the database; no cut-off is given here.

Tests used:
[1] = target: T1, Taste receptor type 2 member 8 (Homo sapiens) (UniProt Q9NYW2); test: Reversible antagonist activity at recombinant human TAS2R8 assessed as recovery of suppression of andrographolide-induced intracellular calcium level at 1 uM preincubated for 60 secs followed by andrographolide addition measured after 5 mins washout period using Fura-2AM dye by cell-based fluorescent microscopic analysis; format: functional
T1 sequence (whole entry): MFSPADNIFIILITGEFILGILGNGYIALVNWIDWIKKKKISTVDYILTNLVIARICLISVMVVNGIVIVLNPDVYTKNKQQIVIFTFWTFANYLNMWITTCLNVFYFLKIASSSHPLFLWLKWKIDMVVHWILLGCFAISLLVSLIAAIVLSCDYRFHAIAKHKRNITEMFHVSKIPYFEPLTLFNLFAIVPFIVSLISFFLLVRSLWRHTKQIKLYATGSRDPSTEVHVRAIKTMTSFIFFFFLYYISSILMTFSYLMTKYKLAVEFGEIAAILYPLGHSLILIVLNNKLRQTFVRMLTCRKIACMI
Procedure, shortened: (§1)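 TAS2R8 stable cells grown overnight on Matrigel-coated coverslips, loaded with 3 μg/mL Fura-2AM 1 h at RT in HBSS; ratiometric imaging under continuous HBSS perfusion with 100 μM andrographolide. Inhibitor 1 μM applied 60 s before and during agonist; 5 min HBSS washout between applications; only cells with initial ΔF/F > 0.5 analysed; mean and per-cell peak responses, 136 cells, 3 experiments.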

[2] = target: Taste receptor type 2 member 43 (Homo sapiens) (UniProt P59537); test: Antagonist activity at recombinant human TAS2R43 transiently expressed in HEK293T co-expressing Galpha16gust44 assessed as inhibition of aristolochic acid-induced intracellular calcium level by measuring remaining activity at 25 uM by fluo-4AM dye based FLIPR assay relative to control; format: functional, cell-based
Taste receptor type 2 member 43 (Homo sapiens), sequence (P59537 whole entry): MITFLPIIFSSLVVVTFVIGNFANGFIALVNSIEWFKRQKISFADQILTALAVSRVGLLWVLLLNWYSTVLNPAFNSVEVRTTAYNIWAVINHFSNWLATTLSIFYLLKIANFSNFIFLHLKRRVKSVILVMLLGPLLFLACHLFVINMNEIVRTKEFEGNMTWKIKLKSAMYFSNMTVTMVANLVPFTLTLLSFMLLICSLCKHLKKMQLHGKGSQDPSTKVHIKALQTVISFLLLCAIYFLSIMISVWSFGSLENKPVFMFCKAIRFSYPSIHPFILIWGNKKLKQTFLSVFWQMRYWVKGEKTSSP

[3] = target: Taste receptor type 2 member 14 (Homo sapiens, UniProt Q9NYV8); test: Agonist activity at TAS2R14 (unknown origin) by stably expressed cell-based assay
[4] = Maternal toxicity in po dosed Sprague-Dawley rat administered via gavage during gestation period; format: ADME, organism-based; settings: female, in vivo
[5] = Ratio of solubility of the compound in pH 7.1 buffer measured after 24 hrs to IC50 for antagonist activity at recombinant human TAS2R8 expressed in cells co-expressing Galpha16gust44 assessed as inhibition of andrographolide-induced intracellular calcium level; format: cell-based
[6] = Stability of the compound in pH 9.3 buffer assessed as parent compound remaining measured after 24 hrs at room temperature; format: physicochemical; settings: read-out: Stability
Homo sapiens = test: In vivo agonist activity at TAS2R14 in human assessed as induction of intrinsic bitterness up to 150 uM in presence of low sodium buffer by 15-point bitterness scale based assay; format: functional, organism-based
Procedure, shortened: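 Human sensory test: trained external panelists, no food or drink except water ≥1 h before; compound from ethanol stock, final ethanol 0.1% (matched in blanks), in low sodium phosphate buffer pH 7.1 (0.3 mM KCl, 0.5 mM Na2HPO4, 0.175 mM KH2PO4); bitterness rated on 1–15 scale, 15 panelists × 2 replicates, Tukey's test (α = 0.05).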

[7] = Stability of the compound in pH 2.8 buffer assessed as parent compound remaining measured after 24 hrs at 100 degC; format: physicochemical; settings: read-out: Stability
[8] = Stability of the compound in pH 6.5 buffer assessed as parent compound remaining measured after 30 secs at 140 degC; format: physicochemical; settings: read-out: Stability
[9] = Chronic toxicity in po dosed Sprague-Dawley rat administered daily for 90 days; format: organism-based; settings: in vivo
[10] = target: T2, Taste receptor type 2 member 14 (Homo sapiens) (UniProt Q9NYV8); test: Agonist activity at TAS2R14 (unknown origin) at 25 uM by transiently expressed cell-based assay
T2 sequence (whole entry): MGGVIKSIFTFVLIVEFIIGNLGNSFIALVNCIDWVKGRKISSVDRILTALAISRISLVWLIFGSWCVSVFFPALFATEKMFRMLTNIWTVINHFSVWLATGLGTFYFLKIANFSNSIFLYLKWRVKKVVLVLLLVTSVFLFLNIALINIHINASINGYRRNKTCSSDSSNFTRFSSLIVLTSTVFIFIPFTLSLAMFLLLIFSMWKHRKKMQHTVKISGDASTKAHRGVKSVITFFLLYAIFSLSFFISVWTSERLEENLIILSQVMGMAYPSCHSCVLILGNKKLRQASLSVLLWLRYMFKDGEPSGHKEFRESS

[11] = Stability of the compound in pH 6 buffer assessed as parent compound remaining measured after 60 mins at 124 degC; format: physicochemical; settings: read-out: Stability
[12] = target: T2, Taste receptor type 2 member 14 (Homo sapiens); test: Antagonist activity at recombinant human TAS2R14 transiently expressed in HEK293T co-expressing Galpha16gust44 assessed as inhibition of aristolochic acid-induced intracellular calcium level by measuring remaining activity at 25 uM by fluo-4AM dye based FLIPR assay relative to control; format: functional, cell-based
[13] = target: Taste receptor type 2 member 50 (Homo sapiens) (UniProt P59544); test: Antagonist activity at recombinant human TAS2R50 transiently expressed in HEK293T co-expressing Galpha16gust44 assessed as inhibition of andrographolide-induced intracellular calcium level by measuring remaining activity at 25 uM by fluo-4AM dye based FLIPR assay relative to control; format: functional, cell-based
Taste receptor type 2 member 50 (Homo sapiens), sequence (P59544 whole entry): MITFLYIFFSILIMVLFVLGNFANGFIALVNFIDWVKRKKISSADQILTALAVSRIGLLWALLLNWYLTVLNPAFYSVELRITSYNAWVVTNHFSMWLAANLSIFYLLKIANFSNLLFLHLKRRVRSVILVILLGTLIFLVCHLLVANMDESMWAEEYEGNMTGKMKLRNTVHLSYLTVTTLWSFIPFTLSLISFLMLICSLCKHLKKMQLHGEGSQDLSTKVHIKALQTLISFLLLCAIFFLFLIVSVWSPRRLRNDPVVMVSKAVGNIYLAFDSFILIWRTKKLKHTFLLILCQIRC

[14] = target: T1, Taste receptor type 2 member 8 (Homo sapiens); test: Competitive antagonist activity at recombinant human TAS2R8 assessed as inhibition of chloramphenicol-induced intracellular calcium level at 3 to 3000 nM preincubated for 60 secs followed by varying levels of chloramphenicol addition using Fura-2AM dye by cell-based fluorescent microscopic analysis
[15] = Stability of the compound in pH 7.1 buffer assessed as parent compound remaining measured after 24 hrs at room temperature; format: physicochemical; settings: read-out: Stability
[16] = Stability of the compound in pH 5 buffer assessed as parent compound remaining measured after 24 hrs at room temperature; format: physicochemical; settings: read-out: Stability
[17] = Drug metabolism in pH 7.1 buffer assessed as hydrolytic opening of hydantoin ring by measuring compound 66 formation measured under heat condition
[18] = target: T1, Taste receptor type 2 member 8 (Homo sapiens); test: Antagonist activity at recombinant human TAS2R8 assessed as inhibition of andrographolide-induced intracellular calcium level at 1 uM preincubated for 60 secs followed by andrographolide addition using Fura-2AM dye by cell-based fluorescent microscopic analysis; format: functional; procedure, shortened: as §1
[19] = Solubility of the compound in pH 7.1 buffer measured after 24 hrs; format: physicochemical
[20] = Maternal toxicity in po dosed Sprague-Dawley rat assessed as effect on embryo and fetal development administered via gavage during gestation period; format: ADME, organism-based; settings: female, in vivo
[21] = Stability of the compound in pH 2.8 buffer assessed as parent compound remaining measured after 24 hrs at room temperature; format: physicochemical; settings: read-out: Stability

- inhibition [1]: Active
- Activity [2]: 84%
- EC50 [3]: 40 µM
- remaining at 24 h [6]: 20%
- remaining at 24 h [7]: > 99%
- remaining at 0.5 min [8]: > 99%
- Activity [10]: Active
- remaining at 1 h [11]: > 99%
- Activity [12]: 124%
- Activity [13]: 99%
- inhibition [14]: Active
- remaining at 24 h [15]: > 99%
- remaining at 24 h [16]: > 99%
- inhibition [18]: Active
- solubility at 24 h [19]: 244 µM (≈ 93.1 µg/mL)
- remaining at 24 h [21]: > 99%
SMILES: Cc1noc(C)c1Cn1cc(N2C(=O)CN(Cc3cccc(O)c3)C2=O)cn1
- NOAEL [4]: 1000 mg/kg
- Ratio [5]: 11600
- Activity (Homo sapiens): inactive
- NOAEL at 2160 h [9]: 100 mg/kg
- Drug metabolism [17]: Metabolite detected
- NOAEL [20]: 1000 mg/kg

- Activity [2]: 88%
- remaining at 24 h [7]: > 99%
- Activity [12]: 97%
- Activity [13]: 91%
- solubility at 24 h [19]: 72 µM (≈ 29.5 µg/mL)
SMILES: Cc1noc(C)c1Cn1cc(N2C(=O)N(Cc3cccc(O)c3)C(C)(C)C2=O)cn1
- Ratio [5]: 1290
